From ChEMBL document CHEMBL1795341, “Efficient synthesis, structural characterization and anti-microbial activity of chiral aryl boronate esters of 1,2-O-isopropylidene-α-D-xylofuranose” (2011) come the findings set out here.

Converted amounts (≈) assume the structure as drawn.

Broadly, the MIC is the smallest concentration in the dilution series that meets the test's criterion for growth inhibition.

Common to all, as to assay type: functional
Experiment [1] relates to Candida albicans. In words: Antifungal activity against Candida albicans MTCC 227 at 100 ug after 48 hrs by agar well diffusion method. To be noted: MTCC 227, 48 h, read-out: DIZ. In outline: (§1)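 Agar well diffusion on potato dextrose agar; 0.5 ml week-old culture spread over solidified plates, 6 mm wells bored. Compounds dissolved in DMSO at different concentrations and added to wells, with controls. Incubated 27 °C for 48 h; inhibition zone diameter measured in mm; three to four replicates per treatment.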

The test system of a further experiment is Staphylococcus aureus. As to the kind of experiment: Antibacterial activity against Staphylococcus aureus MTCC 96 by broth microdilution method. (In general: Broth dilution looks for growth in wells or tubes with falling amounts of substance.)
The test system of experiment [2] is Diutina rugosa. In words: Antifungal activity against Candida rugosa NCIM 3462 at 150 ug after 48 hrs by agar well diffusion method. To be noted: NCIM 3462, 48 h, read-out: DIZ. In outline: as §1
For a further experiment, the system named is Klebsiella pneumoniae. In words: Antibacterial activity against Klebsiella pneumoniae MTCC 618 by broth microdilution method.
Experiment [3] relates to Aspergillus niger. In words: Antifungal activity against Aspergillus niger MTCC 282 at 150 ug after 48 hrs by agar well diffusion method. To be noted: MTCC 282, 48 h, read-out: DIZ. The essentials:
as §1
In general terms: In agar diffusion tests the substance spreads into inoculated agar from a disc or well.

In experiment [4] the test system is Staphylococcus epidermidis. As to the kind of experiment: Antibacterial activity against Staphylococcus epidermidis MTCC 2639 by broth microdilution method.
The subject of a further experiment is Bacillus subtilis. As to the kind of experiment: Antibacterial activity against Bacillus subtilis MTCC 441 by broth microdilution method.
A further experiment deals with Pseudomonas aeruginosa. As to the kind of experiment: Antibacterial activity against Pseudomonas aeruginosa MTCC 741 by broth microdilution method.
For experiment [5], the system named is Diutina rugosa. In words: Antifungal activity against Candida rugosa NCIM 3462 at 100 ug after 48 hrs by agar well diffusion method. Particulars: NCIM 3462, 48 h, read-out: DIZ. The essentials:
as §1

The test system of the next experiment is Escherichia coli. As to the kind of experiment: Antibacterial activity against Escherichia coli MTCC 443 by broth microdilution method.
Experiment [6] deals with Aspergillus niger. In words: Antifungal activity against Aspergillus niger MTCC 282 at 100 ug after 48 hrs by agar well diffusion method. To be noted: MTCC 282, 48 h, read-out: DIZ. In outline: as §1
Experiment [7] concerns Candida albicans. In words: Antifungal activity against Candida albicans MTCC 227 at 150 ug after 48 hrs by agar well diffusion method. Particulars: MTCC 227, 48 h, read-out: DIZ. The essentials:
as §1

Experiment [8] has as its system Saccharomyces cerevisiae. In words: Antifungal activity against Saccharomyces cerevisiae MTCC 36 at 100 ug after 48 hrs by agar well diffusion method. Particulars: MTCC 36, 48 h, read-out: DIZ. In outline:
as §1

Experiment [9] has as its system Saccharomyces cerevisiae. As to the kind of experiment: Antifungal activity against Saccharomyces cerevisiae MTCC 36 at 150 ug after 48 hrs by agar well diffusion method. Particulars: MTCC 36, 48 h, read-out: DIZ. The essentials:
as §1

For `CC1(C)O[C@H]2O[C@@H]3COB(c4cccs4)O[C@@H]3[C@H]2O1`, the zone of inhibition at 100 µg/disc stood at 0 mm in the experiment on Candida albicans [1], 9 mm in the experiment with Diutina rugosa [5], 9 mm in the experiment on Aspergillus niger [6] and 12 mm with Saccharomyces cerevisiae [8]. Also, the MIC is 150 µg/mL (≈ 532 µM) with Staphylococcus aureus; 150 µg/mL (≈ 532 µM) in the experiment on Klebsiella pneumoniae; 37.5 µg/mL (≈ 133 µM) in experiment [4]; 75 µg/mL (≈ 266 µM) in the experiment on Bacillus subtilis; 75 µg/mL (≈ 266 µM) in the experiment on Pseudomonas aeruginosa; 150 µg/mL (≈ 532 µM) in the experiment on Escherichia coli. The zone of inhibition at 150 µg/disc with Diutina rugosa [2] stood at 13 mm; in the experiment with Aspergillus niger [3] it was 11 mm; in the experiment on Candida albicans [7], 6 mm; with Saccharomyces cerevisiae [9], 17 mm.

`CC1(C)O[C@H]2O[C@@H]3COB(c4ccsc4)O[C@@H]3[C@H]2O1`: the zone of inhibition at 100 µg/disc amounted to 0 mm in the experiment with Candida albicans [1], 14 mm with Diutina rugosa [5], 12 mm in the experiment with Aspergillus niger [6] and 10 mm in the experiment with Saccharomyces cerevisiae [8]. The MIC in the experiment with Staphylococcus aureus worked out at 37.5 µg/mL (≈ 133 µM); with Klebsiella pneumoniae it was 75 µg/mL (≈ 266 µM); in experiment [4] it was 18.8 µg/mL (≈ 66.5 µM); against Bacillus subtilis it was 75 µg/mL (≈ 266 µM); in the experiment with Pseudomonas aeruginosa, 18.8 µg/mL (≈ 66.5 µM); with Escherichia coli it was 4.68 µg/mL (≈ 16.6 µM). Further, the zone of inhibition at 150 µg/disc was 20 mm in the experiment on Diutina rugosa [2], 16 mm in the experiment with Aspergillus niger [3], 7 mm in the experiment on Candida albicans [7] and 14 mm in the experiment with Saccharomyces cerevisiae [9].

For the molecule `C=Cc1ccc(B2OC[C@H]3O[C@@H]4OC(C)(C)O[C@@H]4[C@H]3O2)cc1`, the zone of inhibition at 100 µg/disc with Candida albicans [1] is 6 mm; in the experiment on Diutina rugosa [5], 0 mm; in the experiment on Aspergillus niger [6], 9 mm; in the experiment with Saccharomyces cerevisiae [8], 6 mm. Moreover, the MIC against Staphylococcus aureus worked out at 75 µg/mL (≈ 248 µM); in the experiment with Klebsiella pneumoniae, 150 µg/mL (≈ 496 µM); in experiment [4], 75 µg/mL (≈ 248 µM); with Bacillus subtilis it was 75 µg/mL (≈ 248 µM); against Pseudomonas aeruginosa, 37.5 µg/mL (≈ 124 µM); against Escherichia coli, 150 µg/mL (≈ 496 µM). In addition, the zone of inhibition at 150 µg/disc in the experiment with Diutina rugosa [2] was 0 mm; in the experiment on Aspergillus niger [3], 14 mm; in the experiment with Candida albicans [7], 9 mm; in the experiment with Saccharomyces cerevisiae [9], 8 mm.

For the molecule `CC1(C)O[C@H]2O[C@@H]3COB(c4ccccc4)O[C@@H]3[C@H]2O1`, the zone of inhibition at 100 µg/disc with Candida albicans [1] is 0 mm; in the experiment with Diutina rugosa [5], 0 mm; in the experiment on Aspergillus niger [6], 8 mm; in the experiment on Saccharomyces cerevisiae [8], 0 mm. In addition, the MIC worked out at 75 µg/mL (≈ 272 µM) in the experiment on Staphylococcus aureus; 75 µg/mL (≈ 272 µM) against Klebsiella pneumoniae; 18.8 µg/mL (≈ 67.9 µM) in experiment [4]; 37.5 µg/mL (≈ 136 µM) with Bacillus subtilis; 37.5 µg/mL (≈ 136 µM) with Pseudomonas aeruginosa; 18.8 µg/mL (≈ 67.9 µM) with Escherichia coli. Moreover, the zone of inhibition at 150 µg/disc with Diutina rugosa [2] stood at 0 mm; with Aspergillus niger [3] it was 12 mm; in the experiment with Candida albicans [7], 6 mm; with Saccharomyces cerevisiae [9], 0 mm.

Regarding `COc1ccc(B2OC[C@H]3O[C@@H]4OC(C)(C)O[C@@H]4[C@H]3O2)cc1`, the zone of inhibition at 100 µg/disc in the experiment on Candida albicans [1] was determined as 0 mm; with Diutina rugosa [5] it was 7 mm; in the experiment with Aspergillus niger [6], 0 mm; with Saccharomyces cerevisiae [8], 0 mm. For the same molecule, the MIC against Staphylococcus aureus was 150 µg/mL (≈ 490 µM); in the experiment with Klebsiella pneumoniae, 75 µg/mL (≈ 245 µM); in experiment [4], 150 µg/mL (≈ 490 µM); against Bacillus subtilis, 150 µg/mL (≈ 490 µM); in the experiment with Pseudomonas aeruginosa it was 150 µg/mL (≈ 490 µM); with Escherichia coli, 150 µg/mL (≈ 490 µM). Also, the zone of inhibition at 150 µg/disc was found to be 10 mm with Diutina rugosa [2], 0 mm in the experiment on Aspergillus niger [3], 0 mm with Candida albicans [7] and 0 mm with Saccharomyces cerevisiae [9].

As for `CC1(C)O[C@H]2O[C@@H]3COB(c4ccc(F)cc4)O[C@@H]3[C@H]2O1`, the zone of inhibition at 100 µg/disc with Candida albicans [1] amounted to 6 mm; in the experiment with Diutina rugosa [5], 11 mm; in the experiment on Aspergillus niger [6] it was 0 mm; in the experiment with Saccharomyces cerevisiae [8], 7 mm. For the same molecule, the minimum inhibitory concentration (MIC) against Staphylococcus aureus is 18.8 µg/mL (≈ 63.8 µM); in the experiment on Klebsiella pneumoniae, 37.5 µg/mL (≈ 128 µM); in [4] it was 75 µg/mL (≈ 255 µM); against Bacillus subtilis it was 75 µg/mL (≈ 255 µM); in the experiment with Pseudomonas aeruginosa it was 75 µg/mL (≈ 255 µM); against Escherichia coli it was 37.5 µg/mL (≈ 128 µM). The zone of inhibition at 150 µg/disc with Diutina rugosa [2] was 14 mm; in the experiment on Aspergillus niger [3], 6 mm; with Candida albicans [7] it was 8 mm; with Saccharomyces cerevisiae [9], 10 mm.

As to `C[C@@H]1[C@H](O)[C@@H](C)/C=C/C=C/C=C/C=C/C=C/C=C/C=C/[C@H](O[C@@H]2O[C@H](C)[C@@H](O)[C@H](N)[C@@H]2O)C[C@@H]2O[C@](O)(C[C@@H](O)C[C@@H](O)[C@H](O)CC[C@@H](O)C[C@@H](O)CC(=O)O[C@H]1C)C[C@H](O)[C@H]2C(=O)O` [AMPHOTERICIN B], the zone of inhibition at 100 µg/disc is 23.5 mm in the experiment on Candida albicans [1], 21 mm with Diutina rugosa [5], 25 mm in the experiment on Aspergillus niger [6] and 22 mm with Saccharomyces cerevisiae [8].
